The record followed here is ChEMBL document CHEMBL4699669, “Discovery of a Potent Adenine-Benzyltriazolo-Pleuromutilin Conjugate with Pronounced Antibacterial Activity against MRSA” (J Med Chem, 2020).

The subject of data set [1] is Staphylococcus aureus. The data set can be described thus: Antibacterial activity against methicilin-resistant Staphylococcus aureus 55508 incubated for 20 to 24 hrs by microbroth dilution assay. The note with it: time hrs 20-24. It counts as functional. Summed up:
(§1)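 Broth microdilution per EUCAST in Mueller-Hinton broth. Inoculum 5.0·10^5 CFU/mL, prepared from overnight single-colony cultures at OD600 0.1 then diluted 100x. Final compound concentrations 0.015–16 µg/mL. Incubation at 37 °C for 20–24 h, protected from light. MIC is the lowest concentration with no visible growth. Each replicate uses three cultures; n = 2–3.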
In general terms: Dilution methods test growth across graded concentrations, often in twofold steps.

The next data set concerns PC-3. The data set can be described thus: Cytotoxicity against human PC3 cells assessed as cell viability at 108 ug/ml incubated for 3 hrs by Cell-titer Glo assay. It counts as cell-based. The note with it: pc-3, 3 h, dose 108 µg/ml. Summed up: (§2)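 Cells rinsed of growth medium, then exposed 3 h at 37 °C, 220 rpm, light-protected, to compound in HBSS with 10 mM HEPES, pH 7.4 (final DMSO <1% at top concentrations). Plates equilibrated 10 min at rt, CellTiter-Glo 2.0 added, mixed 2 min, signal stabilized 10 min. Luminescence (ATP) normalized to HBSS-only control cells. Mean ± SD of 3 wells, one passage.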

Data set [2] has as its system Staphylococcus aureus. The data set can be described thus: Antibacterial activity against methicilin-resistant Staphylococcus aureus USA300 FPR3757 incubated for 20 to 24 hrs by microbroth dilution assay. It counts as functional. Conditions: time hrs 20-24. The method, boiled down: as §1
The test system of a further data set is HEK293. Put plainly: Cytotoxicity against HEK293 cells expressing OAT3 assessed as cell viability at 108 ug/ml incubated for 3 hrs by Cell-titer Glo assay. It counts as ADME, cell-based. The note with it: human, hek293, 3 h, dose 108 µg/ml. Summed up: as §2
Data set [3] concerns Staphylococcus aureus. The data set can be described thus: Antibacterial activity against methicilin-resistant Staphylococcus aureus 4828 incubated for 20 to 24 hrs by microbroth dilution assay. It counts as functional. Conditions: time hrs 20-24. The method, boiled down:
as §1

Data set [4] concerns Staphylococcus aureus. The data set can be described thus: Antibacterial activity against methicilin-resistant Staphylococcus aureus 52518 incubated for 20 to 24 hrs by microbroth dilution assay. It counts as functional. Conditions: time hrs 20-24. Summed up:
as §1

Data set [5] has as its system Staphylococcus epidermidis. Put plainly: Antibacterial activity against methicilin-resistant Staphylococcus epidermis 933010 incubated for 20 to 24 hrs by microbroth dilution assay. It counts as functional. The note with it: time hrs 20-24. The method, boiled down: as §1
The subject of data set [6] is Caco-2. The data set can be described thus: Cytotoxicity against differentiated human Caco2 cells assessed as increase in ATP level at 108 ug/ml incubated for 3 hrs by Cell-titer Glo assay. It counts as cell-based. Conditions: caco-2, 3 h, dose 108 µg/ml. Summed up: as §2
Data set [7] has as its system Caco-2. The data set can be described thus: Cytotoxicity against undifferentiated human Caco2 cells assessed as ATP level at 108 ug/ml incubated for 3 hrs by Cell-titer Glo assay. It counts as cell-based. The note with it: caco-2, 3 h, dose 108 µg/ml. The method, boiled down:
as §2

Data set [8] concerns Staphylococcus aureus. Put plainly: Antibacterial activity against methicilin-resistant Staphylococcus aureus USA300 FPR3757 incubated for 20 hrs by microbroth dilution assay. It counts as functional. Summed up: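 MBC determined from a completed MIC replicate (MRSA USA300 FPR3757, Mueller-Hinton, 5.0·10^5 CFU/mL). […] MBC is the lowest concentration giving a 99.9% reduction of the starting inoculum; n = 3.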

Data set [9] is described as follows: Cytotoxicity against MDCK1 assessed as cell viability at 108 ug/ml incubated for 3 hrs by Cell-titer Glo assay. Details: species or system Canis lupus familiaris. The note with it: dog, mdck1, 3 h, dose 108 µg/ml. The method, boiled down: as §2
Data set [10] has as its system Caco-2. The data set can be described thus: Cytotoxicity against human Caco2 cells assessed as cell viability at 108 ug/ml incubated for 3 hrs by MTT assay. It counts as cell-based. Conditions: caco-2, 3 h, dose 108 µg/ml. Summed up: (§3)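 Undifferentiated Caco-2 cells, medium aspirated, treated 3 h at 37 °C, 220 rpm with compound in HEPES-buffered HBSS (HBSS alone as negative control, SDS as positive control). MTT then added (final 0.5 mg mL⁻¹) for 2 h more. Formazan dissolved overnight at 4 °C in 10 mM HCl/50% isobutanol/10% SDS. Mean ± SD of 3 wells, one passage.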
Background: Tetrazolium assays rely on reduction of a dye to a coloured formazan, in cell work by metabolically active cells.

Data set [11] deals with Caco-2. The data set can be described thus: Cytotoxicity against undifferentiated human Caco2 cells assessed as ATP level at 100 ug/ml incubated for 3 hrs by Cell-titer Glo assay. It counts as cell-based. Conditions: caco-2, 3 h, dose 100 µg/ml. The method, boiled down: as §2
Data set [12] can be described thus: Cytotoxicity against human PC3 cells assessed as decrease in ATP level at 100 ug/ml incubated for 3 hrs by Cell-titer Glo assay relative to control. It counts as cell-based, PC-3. The note with it: at 100 µg/mL, read-out: INH. The method, boiled down: as §2
The subject of data set [13] is Caco-2. The data set can be described thus: Cytotoxicity against differentiated human Caco2 cells assessed as increase in ATP level at 100 ug/ml incubated for 3 hrs by Cell-titer Glo assay. Conditions: caco-2, 3 h, dose 100 µg/ml. It counts as cell-based. Summed up: as §2
Data set [14] has as its system Caco-2. The data set can be described thus: Cytotoxicity against human Caco2 cells assessed as cell viability at 100 ug/ml incubated for 3 hrs by MTT assay. It counts as cell-based. The note with it: caco-2, 3 h, dose 100 µg/ml. The method, boiled down: as §3
Data set [15] has as its system Caco-2. The data set can be described thus: Cytotoxicity against differentiated human Caco2 cells assessed as increase in ATP level at 33 ug/ml incubated for 3 hrs by Cell-titer Glo assay. It counts as cell-based. Conditions: caco-2, 3 h, dose 33 µg/ml. Summed up: as §2
Data set [16] relates to Caco-2. The data set can be described thus: Cytotoxicity against differentiated human Caco2 cells assessed as ATP level at 33 ug/ml incubated for 3 hrs by Cell-titer Glo assay. It counts as cell-based. The note with it: caco-2, 3 h, dose 33 µg/ml. Summed up:
as §2

Data set [17] relates to Caco-2. Put plainly: Cytotoxicity against human Caco2 cells assessed as cell viability at 33 ug/ml incubated for 3 hrs by MTT assay. The note with it: caco-2, 3 h, dose 33 µg/ml. It counts as cell-based. Summed up:
as §3

≈ marks a conversion by molar mass, not a printed value.

`C=C[C@]1(C)C[C@@H](OC(=O)Cn2cc(-c3ccc(Cn4cnc5c(N)ncnc54)cc3)nn2)[C@]2(C)[C@H](C)CC[C@]3(CCC(=O)[C@H]32)[C@@H](C)[C@@H]1O`: the MIC was found to be 0.06 µg/mL (≈ 0.0919 µM) in the data set with Staphylococcus aureus [1]; 0.03 µg/mL (≈ 0.046 µM) against Staphylococcus aureus [2]; 0.06 µg/mL (≈ 0.0919 µM) in the data set with Staphylococcus aureus [3]; 0.03 µg/mL (≈ 0.046 µM) in the data set on Staphylococcus aureus [4]; 0.25 µg/mL (≈ 0.383 µM) in [5]. In addition, the Activity result is given as “Non-Toxic” with PC-3; “Non-Toxic” with HEK293; “Toxic” in the data set with Caco-2 [6]; “Non-Toxic” in the data set with Caco-2 [7]; “Non-Toxic” in data set [9]; “Non-Toxic” in the data set on Caco-2 [10]. The compound further gave an MBC with Staphylococcus aureus [8] of 0.12 µg/mL (≈ 0.184 µM).
With `C=C[C@]1(C)C[C@@H](OC(=O)CSC(C)(C)CNC(=O)[C@H](N)C(C)C)[C@]2(C)[C@H](C)CC[C@]3(CCC(=O)[C@H]32)[C@@H](C)[C@@H]1O` [VALNEMULIN], the MIC in the data set with Staphylococcus aureus [1] was determined as 0.12 µg/mL (≈ 0.212 µM); against Staphylococcus aureus [2], 0.06 µg/mL (≈ 0.106 µM); with Staphylococcus aureus [3] it was 0.06 µg/mL (≈ 0.106 µM); against Staphylococcus aureus [4] it was 0.06 µg/mL (≈ 0.106 µM); in data set [5], 0.25 µg/mL (≈ 0.443 µM). The Activity result in the data set with Caco-2 [11] is reported as “Non-Toxic”; with Caco-2 [13] it was “Toxic”; in the data set on Caco-2 [14], “Non-Toxic”. In addition, the cytotoxicity at 3 h, 100 ug/ml in data set [12] is 22%. For the same compound, the MBC in the data set on Staphylococcus aureus [8] was 0.12 µg/mL (≈ 0.212 µM).
With `C=C[C@]1(C)C[C@@H](OC(=O)CS[C@@H]2C[C@H]3CC[C@@H](C2)N3C)[C@]2(C)[C@H](C)CC[C@]3(CCC(=O)[C@H]32)[C@@H](C)[C@@H]1O` [RETAPAMULIN], the MIC against Staphylococcus aureus [1] was 0.25 µg/mL (≈ 0.483 µM); in the data set with Staphylococcus aureus [2] it was 0.25 µg/mL (≈ 0.483 µM); against Staphylococcus aureus [3], 0.25 µg/mL (≈ 0.483 µM); in the data set with Staphylococcus aureus [4] it was 0.12 µg/mL (≈ 0.232 µM); in [5], 0.5 µg/mL (≈ 0.966 µM). In addition, the Activity result in the data set on Caco-2 [15] is recorded as “Toxic”; in the data set on Caco-2 [16], “Non-Toxic”; in the data set with Caco-2 [17] it was “Non-Toxic”. Also, the MBC in the data set with Staphylococcus aureus [8] is more than 2 µg/mL.

Usually MIC stands for the least concentration at which growth counts as inhibited. One may read the MBC as the smallest concentration meeting the test's criterion for killing.
